Results on five molecules are retold here after ChEMBL document CHEMBL4330096, “Discovery of potent and selective 5-azaindazole inhibitors of leucine-rich repeat kinase 2 (LRRK2) - Part 1” (Bioorg Med Chem Lett, 2019).

Experiment [1] addresses T1, Serine/threonine-protein kinase D1 (Homo sapiens) (UniProt Q15139).
T1 sequence (whole entry): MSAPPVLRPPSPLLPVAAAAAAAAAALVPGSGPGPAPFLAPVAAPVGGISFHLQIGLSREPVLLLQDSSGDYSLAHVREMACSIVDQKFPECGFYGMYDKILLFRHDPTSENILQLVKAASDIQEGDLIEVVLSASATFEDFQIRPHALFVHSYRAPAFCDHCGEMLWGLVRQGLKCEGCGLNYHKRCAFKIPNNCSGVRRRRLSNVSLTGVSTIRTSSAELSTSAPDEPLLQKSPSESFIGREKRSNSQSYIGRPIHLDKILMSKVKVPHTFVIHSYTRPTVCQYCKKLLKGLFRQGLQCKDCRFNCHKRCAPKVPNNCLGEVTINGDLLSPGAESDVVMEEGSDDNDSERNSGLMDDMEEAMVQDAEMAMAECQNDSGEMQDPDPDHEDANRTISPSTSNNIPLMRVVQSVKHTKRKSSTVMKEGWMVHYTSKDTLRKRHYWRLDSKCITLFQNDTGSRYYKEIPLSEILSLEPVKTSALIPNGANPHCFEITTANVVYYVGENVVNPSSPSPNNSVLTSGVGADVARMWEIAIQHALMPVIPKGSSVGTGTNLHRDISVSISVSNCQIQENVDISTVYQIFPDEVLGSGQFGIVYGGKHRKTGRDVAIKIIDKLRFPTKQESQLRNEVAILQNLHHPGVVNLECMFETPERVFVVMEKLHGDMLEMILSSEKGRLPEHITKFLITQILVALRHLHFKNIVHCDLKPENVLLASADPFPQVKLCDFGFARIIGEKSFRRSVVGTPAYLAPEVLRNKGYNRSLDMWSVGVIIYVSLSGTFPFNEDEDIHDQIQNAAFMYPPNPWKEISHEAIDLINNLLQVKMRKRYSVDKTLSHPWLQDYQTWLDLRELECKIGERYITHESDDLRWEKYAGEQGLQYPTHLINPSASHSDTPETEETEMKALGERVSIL
Briefly: Inhibition of PKD1 (unknown origin) at 10 uM relative to control. The gist of the method: (§1)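 Single-concentration screen of each compound against a 59-protein-kinase panel, run at 10 µM or 1 µM. Activity relative to control is shown as a heat map across the panel.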

Experiment [2] deals with T2, Serine/threonine-protein kinase Sgk1 (Homo sapiens) (UniProt O00141).
T2 sequence (whole entry): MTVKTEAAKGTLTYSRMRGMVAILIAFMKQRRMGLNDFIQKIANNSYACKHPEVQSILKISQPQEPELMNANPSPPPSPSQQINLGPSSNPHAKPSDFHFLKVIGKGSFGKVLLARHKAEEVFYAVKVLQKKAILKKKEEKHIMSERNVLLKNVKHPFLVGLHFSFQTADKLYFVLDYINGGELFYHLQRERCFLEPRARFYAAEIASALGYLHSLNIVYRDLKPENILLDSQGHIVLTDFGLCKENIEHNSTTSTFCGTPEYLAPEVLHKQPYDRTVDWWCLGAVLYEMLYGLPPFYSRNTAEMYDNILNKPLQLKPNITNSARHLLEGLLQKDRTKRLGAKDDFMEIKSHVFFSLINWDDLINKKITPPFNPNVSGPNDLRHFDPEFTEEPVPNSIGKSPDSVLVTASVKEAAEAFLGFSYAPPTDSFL
Put plainly: Inhibition of SGK1 (unknown origin) at 10 uM relative to control. The procedure, abridged: (§2)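 Single-concentration screen across a panel of 59 protein kinases, with each compound tested at one fixed concentration. The read-out is residual kinase activity relative to control. Panel results are also condensed into a rescaled geometric mean (RGM) selectivity score.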

In experiment [3] the target is Ribosomal protein S6 kinase alpha-5 (Homo sapiens) (UniProt O75582). Briefly: Inhibition of MSK1 (unknown origin) at 1 uM relative to control. The gist of the method: as §1
Experiment [4] addresses 3-phosphoinositide-dependent protein kinase 1 (Homo sapiens) (UniProt O15530). Briefly: Inhibition of PDK1 (unknown origin) at 1 uM relative to control.
Experiment [5] concerns the target Rho-associated protein kinase 2 (Homo sapiens) (UniProt O75116). Briefly: Inhibition of ROCK2 (unknown origin) at 1 uM relative to control. The procedure, abridged: as §1
The target of experiment [6] is Mitogen-activated protein kinase 1 (Homo sapiens) (UniProt P28482). Put plainly: Inhibition of ERK2 (unknown origin) at 1 uM relative to control. The gist of the method: (§3)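 Single-point screen of each compound against a panel of 59 protein kinases, at 1 or 10 μM. The panel data are also summarised as a rescaled geometric mean selectivity score.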
Sequence of Mitogen-activated protein kinase 1 (Homo sapiens) (P28482 whole entry): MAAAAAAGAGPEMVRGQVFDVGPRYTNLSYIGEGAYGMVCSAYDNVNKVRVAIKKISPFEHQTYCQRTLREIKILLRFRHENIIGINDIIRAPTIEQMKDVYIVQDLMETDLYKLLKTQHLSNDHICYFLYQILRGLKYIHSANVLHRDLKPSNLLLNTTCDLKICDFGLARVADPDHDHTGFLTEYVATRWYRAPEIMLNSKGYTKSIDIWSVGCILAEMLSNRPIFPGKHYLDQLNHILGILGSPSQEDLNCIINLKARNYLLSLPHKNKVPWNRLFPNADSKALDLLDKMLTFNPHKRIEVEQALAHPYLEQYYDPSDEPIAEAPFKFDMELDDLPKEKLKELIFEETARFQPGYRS
The target of experiment [7] is Fibroblast growth factor receptor 1 (Homo sapiens) (UniProt P11362). Put plainly: Inhibition of FGFR1 (unknown origin) at 1 uM relative to control. The gist of the method:
as §3

Experiment [8] deals with MAP/microtubule affinity-regulating kinase 3 (Homo sapiens) (UniProt P27448). Briefly: Inhibition of MARK3 (unknown origin) at 1 uM relative to control. The procedure, abridged: as §1
The target in experiment [9] is Serine/threonine-protein kinase Nek6 (Homo sapiens) (UniProt Q9HC98). Briefly: Inhibition of NEK6 (unknown origin) at 1 uM relative to control. The gist of the method: as §1
Sequence of Serine/threonine-protein kinase Nek6 (Homo sapiens) (Q9HC98 whole entry): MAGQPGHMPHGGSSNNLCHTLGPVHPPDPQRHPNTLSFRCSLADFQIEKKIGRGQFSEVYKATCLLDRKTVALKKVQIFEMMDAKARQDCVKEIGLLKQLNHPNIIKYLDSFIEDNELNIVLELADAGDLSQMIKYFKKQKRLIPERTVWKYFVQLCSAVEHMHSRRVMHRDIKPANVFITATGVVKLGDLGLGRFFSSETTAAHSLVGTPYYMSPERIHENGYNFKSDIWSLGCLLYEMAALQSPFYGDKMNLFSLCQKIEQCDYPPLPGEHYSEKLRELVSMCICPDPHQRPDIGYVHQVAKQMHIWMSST
For experiment [10], the target named is MAP kinase-interacting serine/threonine-protein kinase 1 (Homo sapiens) (UniProt Q9BUB5). Put plainly: Inhibition of MNK1 (unknown origin) at 1 uM relative to control. The procedure, abridged:
as §1

Experiment [11] has as its target Proto-oncogene tyrosine-protein kinase Src (Homo sapiens) (UniProt P12931). Put plainly: Inhibition of Src (unknown origin) at 1 uM relative to control. The gist of the method:
as §2

For experiment [12], the target named is Ribosomal protein S6 kinase alpha-3 (Homo sapiens) (UniProt P51812). Put plainly: Inhibition of RSK2 (unknown origin) at 1 uM relative to control. The procedure, abridged: as §2
Sequence of Ribosomal protein S6 kinase alpha-3 (Homo sapiens) (P51812 whole entry): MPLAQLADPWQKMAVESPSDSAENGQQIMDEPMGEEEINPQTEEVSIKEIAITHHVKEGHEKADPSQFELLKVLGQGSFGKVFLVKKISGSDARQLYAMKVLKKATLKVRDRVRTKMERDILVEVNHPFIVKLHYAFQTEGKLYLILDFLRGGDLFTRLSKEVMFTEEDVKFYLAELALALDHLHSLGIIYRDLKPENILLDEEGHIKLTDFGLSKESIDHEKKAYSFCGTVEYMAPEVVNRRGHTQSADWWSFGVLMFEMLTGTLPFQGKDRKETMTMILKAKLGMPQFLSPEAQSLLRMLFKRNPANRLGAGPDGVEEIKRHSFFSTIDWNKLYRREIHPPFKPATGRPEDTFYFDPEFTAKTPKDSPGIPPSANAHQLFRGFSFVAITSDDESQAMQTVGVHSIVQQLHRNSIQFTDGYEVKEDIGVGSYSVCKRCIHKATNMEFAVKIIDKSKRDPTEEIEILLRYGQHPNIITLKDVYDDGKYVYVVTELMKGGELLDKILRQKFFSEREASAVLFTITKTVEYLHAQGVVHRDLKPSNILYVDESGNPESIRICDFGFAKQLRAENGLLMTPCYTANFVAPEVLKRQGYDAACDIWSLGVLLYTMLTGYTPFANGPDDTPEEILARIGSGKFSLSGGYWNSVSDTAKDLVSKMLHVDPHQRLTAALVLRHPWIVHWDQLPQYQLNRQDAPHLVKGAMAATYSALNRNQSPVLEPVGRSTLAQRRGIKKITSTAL
Experiment [13] deals with Serine/threonine-protein kinase N2 (Homo sapiens) (UniProt Q16513). Briefly: Inhibition of PRK2 (unknown origin) at 1 uM relative to control. The gist of the method:
as §1

Experiment [14] addresses Dual specificity mitogen-activated protein kinase kinase 1 (Homo sapiens) (UniProt Q02750). Briefly: Inhibition of MKK1 (unknown origin) at 1 uM relative to control. The gist of the method: as §1
Experiment [15] addresses Mitogen-activated protein kinase 3 (Homo sapiens) (UniProt P27361). Put plainly: Inhibition of ERK1 (unknown origin) at 1 uM relative to control. The gist of the method: as §3
In experiment [16] the target is T2, Serine/threonine-protein kinase Sgk1 (Homo sapiens). Briefly: Inhibition of SGK1 (unknown origin) at 1 uM relative to control. The gist of the method:
as §2

The target in experiment [17] is T1, Serine/threonine-protein kinase D1 (Homo sapiens). Put plainly: Inhibition of PKD1 (unknown origin) at 1 uM relative to control. The gist of the method:
as §1

Experiment [18] has as its target RAC-beta serine/threonine-protein kinase (Homo sapiens) (UniProt P31751). Briefly: Inhibition of PKBb (unknown origin) at 1 uM relative to control. The gist of the method: as §1

Sequence of 3-phosphoinositide-dependent protein kinase 1 (Homo sapiens) (O15530 whole entry, looked up): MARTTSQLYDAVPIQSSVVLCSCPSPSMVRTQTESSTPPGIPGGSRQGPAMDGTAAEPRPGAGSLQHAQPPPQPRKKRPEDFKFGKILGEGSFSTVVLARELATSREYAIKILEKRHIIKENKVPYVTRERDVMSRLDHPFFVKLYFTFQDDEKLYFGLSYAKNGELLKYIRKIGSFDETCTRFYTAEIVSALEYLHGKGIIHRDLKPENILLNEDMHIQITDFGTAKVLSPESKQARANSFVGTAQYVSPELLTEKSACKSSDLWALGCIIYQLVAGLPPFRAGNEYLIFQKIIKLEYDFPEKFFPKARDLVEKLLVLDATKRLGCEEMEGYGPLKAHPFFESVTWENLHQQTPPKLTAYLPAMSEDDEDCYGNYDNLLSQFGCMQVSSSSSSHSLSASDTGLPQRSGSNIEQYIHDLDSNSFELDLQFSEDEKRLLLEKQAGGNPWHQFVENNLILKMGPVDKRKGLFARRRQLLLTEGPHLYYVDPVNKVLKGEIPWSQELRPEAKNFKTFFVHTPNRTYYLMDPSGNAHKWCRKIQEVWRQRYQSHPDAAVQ
Sequence of MAP kinase-interacting serine/threonine-protein kinase 1 (Homo sapiens) (Q9BUB5 whole entry, looked up): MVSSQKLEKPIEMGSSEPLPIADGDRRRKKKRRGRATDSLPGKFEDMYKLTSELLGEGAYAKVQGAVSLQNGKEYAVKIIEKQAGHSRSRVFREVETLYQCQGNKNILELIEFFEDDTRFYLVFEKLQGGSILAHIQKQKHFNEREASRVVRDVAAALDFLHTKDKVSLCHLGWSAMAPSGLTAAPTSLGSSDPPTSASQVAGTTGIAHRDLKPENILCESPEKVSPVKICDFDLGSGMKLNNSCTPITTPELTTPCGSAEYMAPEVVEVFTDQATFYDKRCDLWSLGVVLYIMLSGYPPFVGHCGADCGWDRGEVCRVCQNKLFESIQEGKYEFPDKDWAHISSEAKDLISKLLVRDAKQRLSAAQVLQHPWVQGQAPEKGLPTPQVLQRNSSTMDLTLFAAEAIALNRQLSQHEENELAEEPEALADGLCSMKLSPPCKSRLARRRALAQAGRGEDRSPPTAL
Sequence of Rho-associated protein kinase 2 (Homo sapiens) (O75116 whole entry, looked up): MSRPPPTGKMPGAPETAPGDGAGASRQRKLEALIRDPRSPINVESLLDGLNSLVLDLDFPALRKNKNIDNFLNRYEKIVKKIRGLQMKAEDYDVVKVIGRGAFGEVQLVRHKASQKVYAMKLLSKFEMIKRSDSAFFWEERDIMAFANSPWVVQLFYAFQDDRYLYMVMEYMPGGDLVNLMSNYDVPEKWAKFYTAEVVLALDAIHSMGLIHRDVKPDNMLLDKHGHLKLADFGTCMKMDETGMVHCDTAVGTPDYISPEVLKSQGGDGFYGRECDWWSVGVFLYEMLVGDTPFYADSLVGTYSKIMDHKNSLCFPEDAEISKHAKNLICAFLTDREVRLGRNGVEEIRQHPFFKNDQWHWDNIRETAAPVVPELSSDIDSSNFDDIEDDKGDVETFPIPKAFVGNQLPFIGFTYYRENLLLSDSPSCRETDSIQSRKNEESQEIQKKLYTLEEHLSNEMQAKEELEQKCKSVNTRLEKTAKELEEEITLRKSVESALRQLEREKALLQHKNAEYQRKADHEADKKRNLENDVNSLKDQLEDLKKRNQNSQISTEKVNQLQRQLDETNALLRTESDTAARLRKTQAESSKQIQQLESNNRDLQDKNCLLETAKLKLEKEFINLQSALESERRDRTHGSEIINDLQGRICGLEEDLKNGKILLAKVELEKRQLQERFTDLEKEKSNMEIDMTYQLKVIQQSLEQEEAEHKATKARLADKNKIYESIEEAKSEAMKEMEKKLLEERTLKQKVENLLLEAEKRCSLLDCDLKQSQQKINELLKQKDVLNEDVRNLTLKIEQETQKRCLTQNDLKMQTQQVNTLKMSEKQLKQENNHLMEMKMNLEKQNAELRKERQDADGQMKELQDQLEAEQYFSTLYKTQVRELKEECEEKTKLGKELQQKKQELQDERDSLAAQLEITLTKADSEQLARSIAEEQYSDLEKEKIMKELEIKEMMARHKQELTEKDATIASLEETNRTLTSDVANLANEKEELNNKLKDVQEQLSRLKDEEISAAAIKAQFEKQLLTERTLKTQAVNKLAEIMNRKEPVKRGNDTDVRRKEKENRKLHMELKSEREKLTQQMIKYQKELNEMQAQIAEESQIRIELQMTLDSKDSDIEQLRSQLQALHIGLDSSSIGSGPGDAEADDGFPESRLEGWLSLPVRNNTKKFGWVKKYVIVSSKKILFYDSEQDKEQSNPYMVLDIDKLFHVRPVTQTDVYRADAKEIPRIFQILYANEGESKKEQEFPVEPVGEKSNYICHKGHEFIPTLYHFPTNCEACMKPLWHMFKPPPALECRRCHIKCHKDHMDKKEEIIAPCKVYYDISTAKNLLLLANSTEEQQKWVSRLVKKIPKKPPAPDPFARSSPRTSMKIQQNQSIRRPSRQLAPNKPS
Sequence of Mitogen-activated protein kinase 3 (Homo sapiens) (P27361 whole entry): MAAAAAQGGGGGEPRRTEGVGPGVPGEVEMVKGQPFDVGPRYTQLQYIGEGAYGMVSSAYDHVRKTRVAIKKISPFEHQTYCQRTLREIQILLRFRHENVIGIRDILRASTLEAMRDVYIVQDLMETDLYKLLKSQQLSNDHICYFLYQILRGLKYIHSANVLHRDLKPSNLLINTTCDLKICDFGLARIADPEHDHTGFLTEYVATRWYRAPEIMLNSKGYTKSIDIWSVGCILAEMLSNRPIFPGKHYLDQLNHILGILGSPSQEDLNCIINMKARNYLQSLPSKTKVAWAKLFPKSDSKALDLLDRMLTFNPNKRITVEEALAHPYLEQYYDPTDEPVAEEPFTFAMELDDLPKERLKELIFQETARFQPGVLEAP
Sequence of Dual specificity mitogen-activated protein kinase kinase 1 (Homo sapiens) (Q02750 whole entry): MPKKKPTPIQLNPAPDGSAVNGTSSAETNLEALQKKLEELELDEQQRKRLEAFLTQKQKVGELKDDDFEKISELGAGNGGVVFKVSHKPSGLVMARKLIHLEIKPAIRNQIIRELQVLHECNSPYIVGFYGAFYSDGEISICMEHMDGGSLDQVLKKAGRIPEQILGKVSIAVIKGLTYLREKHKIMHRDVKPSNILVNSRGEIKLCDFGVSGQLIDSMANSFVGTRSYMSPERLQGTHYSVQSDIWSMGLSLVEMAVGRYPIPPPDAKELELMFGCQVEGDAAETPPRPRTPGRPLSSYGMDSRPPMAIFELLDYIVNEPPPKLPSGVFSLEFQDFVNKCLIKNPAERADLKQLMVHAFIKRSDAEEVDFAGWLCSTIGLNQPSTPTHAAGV

The inhibition is the percentage by which the read-out fell short of the control. Low values mean a weak effect, high ones a strong effect. With `Cc1n[nH]c2ccnc(OC3CCCCC3)c12`, the inhibition in experiment [1] amounted to 70%; in experiment [2], 73%.

As for `c1cc(-c2n[nH]c3ccnc(OC4CCOCC4)c23)cc(N2CCOCC2)n1`, the inhibition came to 0% in experiment [3]; 0% in experiment [4]; 0% in experiment [5]; 51% in [6]; 4% in [7]; 0% in experiment [8]. Moreover, the inhibition in experiment [9] amounted to 0%; in [10], 2%; in [11], 0%; in experiment [12] it was 0%; in experiment [13] it was 0%; in [14] it was 7%. For the same molecule, the inhibition in experiment [15] turned out to be 37%; in experiment [16], 0%; in experiment [17] it was 7%; in experiment [18], 0%.

`Cc1n[nH]c2ccnc(Nc3ccccc3F)c12`: the inhibition in experiment [1] amounted to 60%; in [2], 69%.

Turning to `CC(C)n1cc(-c2n[nH]c3ccnc(OC4CCOCC4)c23)cn1`, the inhibition was determined as 18% in experiment [3]; 5% in experiment [4]; 28% in experiment [5]; 49% in experiment [6]; 56% in [7]; 18% in experiment [8]. Further, the inhibition in experiment [9] is 0%; in experiment [10], 0%; in experiment [11], 0%; in [12], 58%; in experiment [13] it was 24%; in experiment [14] it was 57%. Also, the inhibition in [15] was determined as 28%; in experiment [16], 12%; in experiment [17], 41%; in experiment [18], 27%.

Consider `Cc1n[nH]c2ccnc(NC3CCCCC3)c12`, for which the results for the inhibition in experiment [1] and in experiment [2] were 34% and 41%, respectively.
